Assay outcomes (PubChem BioAssay)
A selection: hits, their analogues and other compounds. The true share with any hit is near 0.91%.
Pf gametocyte: late stage P. falciparum gametocyte viability inhibitors, primary screen, ATP luminescence, HTS | AID 743093, 2013 | inhibition, % at 10.9 µM | actives 0.065% (n = 150,000) | P. falciparum stage V gametocytes, 24 h;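 active = inhibition above the mean plus 3 SD of compounds within the control limits, set per campaign, cut at about 38% in these data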
Arbovirus inh: antivirals against arbovirus infection, primary screen, cell-based, full library, 10K replicate subset; arbovirus infection cell-based antiviral screen; inhibition, % at 10 µM; actives 0.37% (n = 200,000); in the data active = inhibition above about 30%
Lipid droplet: inhibitors of hepatocyte lipid droplet formation, primary screen, imaging, high-throughput imaging, BODIPY stain | AML12 mouse hepatocytes, oleate lipid droplets | inhibition, % at 6.5 µM | actives 0.4% (n = 240,000);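 active = lipid droplet intensity inhibited by at least 50%, with more than 500 cells counted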
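Material – AML12 mouse liver cells · Also added – oleate loading, 100 µM · Compound dosing – 6.5 µM single-point dosing · Times – overnight treatment with compound plus oleate · Measured by – fluorescence imaging, 20x objective, two fields per well · Read-out – percent inhibition of filter-corrected integrated lipid droplet intensity per well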
TNF necrop inh: inhibitors of TNF-alpha triggered necroptosis, primary screen, cell-based, Jurkat FADD-/-, single concentration. Jurkat FADD-/- TNF necroptosis rescue, ATP luminescence, 24 h; 0 = TNF only, 100 = no-TNF cells. activation (protection from cell death), % at 10 µM. actives 0.068% (n = 220,000);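 active = activation, meaning protection from cell death, of at least 50% relative to plate controls; inactive = activation below 50%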;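 also: necroptosis triggered by 40 ng/mL TNF-alpha added together with compound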
L929 necroptosis: inhibitors of zVAD-triggered necroptosis, primary screen, L929 cells | L929 zVAD necroptosis rescue, ATP luminescence, 24 h; with zVAD 60 µM | viability rescue, % at 10 µM | actives 0.38% (n = 220,000);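 active = activation, scaled between plate controls, above about 75%, limit read from the data; inactive = activation under that limit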
Numbers stand for hits; - = inactive; . = no result shown.

SMILES | Pf gametocyte | Arbovirus inh | Lipid droplet | TNF necrop inh | L929 necroptosis
Cc1ccc(NC(=O)c2cnccn2)cc1C | . | . | - | . | .
CCc1cc(C(=O)O)c(NC(=O)c2cc(OC)c(OC)c(OC)c2)s1 | - | 76.2 | - | - | -
CN(C)C(=O)CSc1nc2ccc(C(=O)c3ccccc3)cc2[nH]1 | - | . | - | . | .
CCCCc1ccc(NC(=S)N2CCN(c3ccccn3)CC2)cc1 | . | . | - | . | .
Cc1cc(C)c2c(=O)[nH]c(SCC(=O)c3ccc(C)c(C)c3)nc2n1 | . | 34.9 | - | - | -
COc1ccc(-c2csc(NC(=O)C3=NN(c4ccccc4)C(=O)CC3)n2)cc1 | - | 31 | - | - | -
CSc1ccc(C2c3[nH]c4ccccc4c3CCN2C(=O)c2cc(C)n(C)n2)cc1 (configuration not stated) | . | - | - | - | -
Cc1csc2ncnc(N3CCN(C(=O)Nc4ccc(OC(F)(F)F)cc4)CC3)c12 | - | . | - | - | -
CCOc1ccccc1NC(=O)Nn1cnnc1 | . | . | - | . | .
COc1ccc(-c2cc(-c3ccc(OC)c(OC)c3)n[nH]2)c(O)c1 | - | 31.8 | - | - | -
CCN1C(=O)/C(=C/c2ccc(N3CCCC3)cc2)NC1=S | - | - | 64.8 | - | -
Fc1ccccc1N1CCN(c2ncnc3[nH]ncc23)CC1 | - | 43.0 | - | - | -
CC(C)CNS(=O)(=O)c1ccc(CCC(=O)Nc2cc(Cl)ccc2Oc2ccccc2)cc1 | - | - | - | - | -
Cc1ccc(-n2c(SCc3nc4ccccc4c(=O)[nH]3)nnc2-c2ccccc2O)cc1 | - | - | - | - | -
Oc1ccc(Br)cc1-c1cc(-c2ccccc2)n[nH]1 | - | 36 | - | - | -
CSc1ccc(Cc2ccc(Cl)cc2Cl)nn1 | - | - | . | 62 | -
O=C(N/C(=C/c1ccco1)C(=O)N1CCOCC1)c1ccccc1Br | . | . | - | . | .
CC(=O)N(CC1CCCO1)c1nnc(-c2cnccn2)s1 (configuration not stated) | . | - | . | 75.7 | -
COc1ccc(CCNC(=O)CN2C(=O)COc3ccc(S(=O)(=O)N4CCCC4)cc32)c(OC)c1 | . | . | - | . | .
Cc1ccc(NC(=O)Cn2cnc3c(cnn3C(C)(C)C)c2=O)cc1 | . | - | . | - | 84.5
CCCCCCc1cc2cc(C(=O)Nc3ccc(OC)cc3)c(=O)oc2cc1O | - | 46.8 | - | - | -
O=C(O)c1ccccc1Sc1c([N+](=O)[O-])cc(C(F)(F)F)cc1[N+](=O)[O-] | - | 31 | - | - | -
Fc1ccccc1Nc1nc(NCc2ccco2)nc(N2CCOCC2)n1 | - | - | - | - | -
Cc1c(O)c2c3c(cccc3c1O)C(=O)N(c1ccccc1)C2=O | . | 35.5 | - | - | -
CC(C)c1ccc(/C=C2\SC(=S)N(CCC(=O)N3CCCCC3CCO)C2=O)cc1 (configuration not stated) | . | . | - | . | .
SMILES | Pf gametocyte | Arbovirus inh | Lipid droplet | TNF necrop inh | L929 necroptosis
COc1ccc(Cl)cc1C(=O)CSc1nnnn1C1CCCCC1 | 42.9 | - | - | - | -
Cc1cnc(NC(=O)CSC(=S)N2CCOCC2)s1 | - | - | - | - | -
O=c1c(Cl)c(Cl)cnn1Cc1ccc(F)cc1 | - | - | - | - | -
COc1cccc(OC)c1C(=O)NC(C)C12CC3CC(CC(C3)C1)C2 (configuration not stated) | . | 43.1 | - | - | -
CCN1CCN(Cc2ccc(NC(=O)c3cc(NC(=O)c4cncc(-c5ccc(C#N)cc5)c4)cc(OC)c3)cc2C(F)(F)F)CC1 | . | . | - | - | 79.6
CN(CC(=O)Nc1ccc2c(c1)CCC2)CC(=O)Nc1ccccc1Br | 38.8 | - | - | - | -
CC(C)c1ccc(O)c(NC(=O)c2cncc(Br)c2)c1 | - | - | - | 66.6 | -
C/C(=N\NC(N)=O)c1ccc(-n2ccnc2)cc1 | - | - | - | - | -
COc1ccc(NC(=O)C(C)Sc2nnc3c4c(nc(-c5ccc(OC)cc5)n23)CC(C)(C)OC4)cc1 (configuration not stated) | - | - | 52 | - | -
Cc1ccc(S(=O)(=O)N2CCOCC2)cc1C(=O)N(C)CCOc1ccc(Cl)cc1 | . | . | - | - | -
N#C/C(=C\c1sc(N2CCOCC2)nc1-c1ccccc1)C(=O)Nc1cccc2ccccc12 | . | - | 55.6 | - | -
CC[C@]12C(=O)N(C)C[C@H]([C@@H]3C(=O)N(C)C(=O)[C@@H]31)N2C(=O)c1ccc(C)cc1 | - | . | . | . | .
CCOC(=O)/C(N=Nc1c(C)n(C)n(-c2ccccc2)c1=O)=C(\C)O | 65 | - | - | - | -
CCc1c(C)nc2c(-c3ccccc3OC)c(C)[nH]n2c1=O | - | . | - | . | .
O=C(Cn1ncc(Cl)c(Cl)c1=O)c1ccc(Cl)cc1 | . | - | - | - | -
COc1ccc(-c2csc(NC(=O)c3ccco3)n2)cc1 | . | 65.3 | - | - | -
O=C(O)c1cc2c(cn1)[nH]c1ccccc12 | . | . | - | . | .
C/C(=N/NS(=O)(=O)c1ccc(Cl)cc1)c1cccc(NC(=O)c2ccncc2)c1 | . | . | - | . | .
COc1cc2[nH]c(=S)nc(NC3CCCC3)c2cc1OC | . | - | - | - | -
O=C(Nc1ccc2c(c1)OCCO2)C1CCCN1C(=O)Nc1ccc(F)cc1 (configuration not stated) | . | . | - | . | .
C[C@@H]1C[C@@H]2OC(=O)[C@]3(C)[C@H]2[C@@H](OC3(C)O)[C@]2(C)C(=O)C=C[C@H]12 (some centres not stated) | - | . | - | - | -
O=C(NCc1cn2ccccc2n1)C1CCC(=O)N(Cc2ccccc2F)C1 (configuration not stated) | . | . | - | . | .
Cc1ccc2nc(N3C(=O)C(O)=C(C(=O)c4cc5ccccc5o4)C3c3cccs3)sc2c1 (configuration not stated) | . | 32.0 | . | - | -
COc1cc(/C=C(\C#N)c2nc3ccc(C)cc3[nH]2)cc([N+](=O)[O-])c1O | - | 44.2 | - | - | -
CC(=O)Nc1ccc(C(=O)Nc2nc(-c3cccnc3)cs2)cc1 | . | - | - | - | -
SMILES | Pf gametocyte | Arbovirus inh | Lipid droplet | TNF necrop inh | L929 necroptosis
O=C(CCS(=O)(=O)c1ccccc1)NCc1ccccc1 | . | . | - | . | .
O=C(Nc1ccc(S(=O)(=O)N2CCOCC2)cc1)C1CC(=O)N(c2ccc(F)cc2)C1 (configuration not stated) | . | . | - | . | .
CC(C)NC(=O)CC1C(=O)NCCN1CC(c1ccccc1)c1ccccc1 (configuration not stated) | . | - | - | - | -
O=C(O)CSc1nnc(CNc2cccc(C(F)(F)F)c2)n1Cc1ccco1 | . | 34 | . | - | -
COC(=O)c1ccc(/C=N/OCC(=O)NC2CCCCCCC2)cc1 | - | - | - | - | 78.0
CC(C)(CO)CNC(=O)CC1C(=O)NCCN1CC(c1ccccc1)c1ccccc1 (configuration not stated) | - | 31.7 | - | - | -
